Activity calls are given as the source filed them. The calls are words filed in the database; no cut-off is given here.
Assays:
PC-3 [1] = assay: Cytotoxicity against human PC3 cells after 72 hrs by CellTitter-Glo luminescent cell viability assay; assay type: functional, cell-based; settings: PC-3, 72 h
PC-3 [2] = assay: Induction of apoptosis in human PC3 cells assessed as caspase 3/7 activation after 24 hrs by Caspase-Glo 3/7 assay; assay type: functional, cell-based; settings: PC-3, 24 h
[3] = target: T1, Alpha-1B adrenergic receptor (Rattus norvegicus) (UniProt P15823); assay: Antagonist activity at rat Alpha-1B adrenoceptor assessed as inhibition if phenylephrine-induced contraction of spleen; assay type: functional, tissue-based
T1 sequence (whole entry): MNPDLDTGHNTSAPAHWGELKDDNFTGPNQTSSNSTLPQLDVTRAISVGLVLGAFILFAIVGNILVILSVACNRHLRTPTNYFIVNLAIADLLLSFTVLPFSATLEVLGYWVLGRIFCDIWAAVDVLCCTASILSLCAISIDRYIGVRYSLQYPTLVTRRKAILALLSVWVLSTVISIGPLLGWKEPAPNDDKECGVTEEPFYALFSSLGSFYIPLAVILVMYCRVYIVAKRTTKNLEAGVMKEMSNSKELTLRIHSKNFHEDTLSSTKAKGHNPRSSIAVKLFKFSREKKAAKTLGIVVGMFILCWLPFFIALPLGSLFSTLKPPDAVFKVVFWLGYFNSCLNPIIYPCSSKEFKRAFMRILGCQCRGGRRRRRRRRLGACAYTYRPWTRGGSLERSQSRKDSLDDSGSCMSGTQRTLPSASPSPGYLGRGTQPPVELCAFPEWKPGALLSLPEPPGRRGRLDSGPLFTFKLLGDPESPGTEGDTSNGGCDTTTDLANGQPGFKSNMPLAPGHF
How it was run: (§1)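 Isolated rat tissue contraction assay. The α1A response used vas deferens with (-)-noradrenaline as agonist, α1D used thoracic aorta with (-)-noradrenaline, and α1B used spleen with (-)-phenylephrine. pA2 values are means ± SEM over three antagonist concentrations, each tested at least four times. Where the Schild slope differed from unity, pKB was calculated by van Rossum at the lowest antagonist concentration giving log(CR−1) ≥0.5.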

DU-145 [4] = assay: Induction of apoptosis in human DU145 cells assessed as caspase 3/7 activation after 24 hrs Caspase-Glo 3/7 assay; assay type: functional, cell-based; settings: du-145
[5] = target: T2, Alpha-1D adrenergic receptor (Homo sapiens, UniProt P25100); assay: Displacement of [3H]prazosin from human Alpha-1D adrenoceptor expressed in CHO cells; assay type: cell-based
T2 sequence (P25100 whole entry): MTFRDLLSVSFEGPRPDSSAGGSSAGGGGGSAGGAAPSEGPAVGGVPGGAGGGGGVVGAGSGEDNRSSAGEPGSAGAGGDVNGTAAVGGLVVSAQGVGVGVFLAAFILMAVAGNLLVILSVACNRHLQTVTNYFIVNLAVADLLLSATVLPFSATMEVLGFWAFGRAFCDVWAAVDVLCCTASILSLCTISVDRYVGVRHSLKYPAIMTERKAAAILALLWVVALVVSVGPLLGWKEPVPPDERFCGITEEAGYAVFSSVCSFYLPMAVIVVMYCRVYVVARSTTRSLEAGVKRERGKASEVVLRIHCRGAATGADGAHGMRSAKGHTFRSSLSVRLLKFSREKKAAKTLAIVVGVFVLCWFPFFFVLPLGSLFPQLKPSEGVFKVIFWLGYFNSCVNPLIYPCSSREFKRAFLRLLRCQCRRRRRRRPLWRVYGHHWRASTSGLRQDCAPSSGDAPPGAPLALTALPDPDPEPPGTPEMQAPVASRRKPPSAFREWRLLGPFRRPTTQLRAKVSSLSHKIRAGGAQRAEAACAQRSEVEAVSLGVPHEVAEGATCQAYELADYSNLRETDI
How it was run: (§2)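 Radioligand competition binding used [3H]prazosin on membranes of CHO cells expressing human α1a, α1b or α1d adrenoceptor. IC50 values were converted to pKi by the Cheng-Prusoff equation. Data come from two to three experiments run in triplicate, agreeing within ±20%.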

[6] = target: T3, Alpha-1B adrenergic receptor (Homo sapiens, UniProt P35368); assay: Displacement of [3H]prazosin from human Alpha-1B adrenoceptor expressed in CHO cells; assay type: cell-based; how it was run: as §2
T3 sequence (P35368 whole entry): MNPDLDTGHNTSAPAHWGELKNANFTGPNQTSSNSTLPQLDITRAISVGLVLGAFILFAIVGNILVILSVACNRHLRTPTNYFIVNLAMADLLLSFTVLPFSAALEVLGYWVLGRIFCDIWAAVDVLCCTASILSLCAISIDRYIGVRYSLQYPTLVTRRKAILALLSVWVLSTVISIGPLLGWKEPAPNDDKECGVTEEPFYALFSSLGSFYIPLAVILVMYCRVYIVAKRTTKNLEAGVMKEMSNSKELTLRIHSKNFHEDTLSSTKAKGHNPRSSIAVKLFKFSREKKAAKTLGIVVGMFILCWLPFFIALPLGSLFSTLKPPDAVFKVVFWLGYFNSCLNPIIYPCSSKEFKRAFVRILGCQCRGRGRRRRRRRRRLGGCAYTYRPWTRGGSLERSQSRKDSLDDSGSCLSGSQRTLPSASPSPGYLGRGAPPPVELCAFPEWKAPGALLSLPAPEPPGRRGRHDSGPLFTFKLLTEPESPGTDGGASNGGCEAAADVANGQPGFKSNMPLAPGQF

[7] = target: T4, Alpha-1A adrenergic receptor (Homo sapiens, UniProt P35348); assay: Displacement of [3H]prazosin from human alpha1A adrenoceptor expressed in CHO cells; assay type: cell-based; how it was run: as §2
T4 sequence (P35348 whole entry): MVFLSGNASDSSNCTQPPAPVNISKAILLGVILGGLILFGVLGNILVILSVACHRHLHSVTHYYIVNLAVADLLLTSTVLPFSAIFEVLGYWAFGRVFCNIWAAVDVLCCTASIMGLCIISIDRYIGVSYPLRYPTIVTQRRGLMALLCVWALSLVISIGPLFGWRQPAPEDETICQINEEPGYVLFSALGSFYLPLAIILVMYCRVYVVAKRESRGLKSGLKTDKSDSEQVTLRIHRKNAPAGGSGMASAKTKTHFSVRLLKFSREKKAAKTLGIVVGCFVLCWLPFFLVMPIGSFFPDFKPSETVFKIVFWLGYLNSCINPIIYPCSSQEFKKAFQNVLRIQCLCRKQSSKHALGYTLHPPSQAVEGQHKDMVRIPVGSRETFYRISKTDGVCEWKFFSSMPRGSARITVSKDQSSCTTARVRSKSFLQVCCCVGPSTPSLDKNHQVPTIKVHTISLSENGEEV

[8] = target: T5, Alpha-1A adrenergic receptor (Rattus norvegicus) (UniProt P43140); assay: Antagonist activity at rat alpha1A adrenoceptor assessed as inhibition if norepinephrine-induced contraction of vas deference; assay type: functional; how it was run: as §1
T5 sequence (whole entry): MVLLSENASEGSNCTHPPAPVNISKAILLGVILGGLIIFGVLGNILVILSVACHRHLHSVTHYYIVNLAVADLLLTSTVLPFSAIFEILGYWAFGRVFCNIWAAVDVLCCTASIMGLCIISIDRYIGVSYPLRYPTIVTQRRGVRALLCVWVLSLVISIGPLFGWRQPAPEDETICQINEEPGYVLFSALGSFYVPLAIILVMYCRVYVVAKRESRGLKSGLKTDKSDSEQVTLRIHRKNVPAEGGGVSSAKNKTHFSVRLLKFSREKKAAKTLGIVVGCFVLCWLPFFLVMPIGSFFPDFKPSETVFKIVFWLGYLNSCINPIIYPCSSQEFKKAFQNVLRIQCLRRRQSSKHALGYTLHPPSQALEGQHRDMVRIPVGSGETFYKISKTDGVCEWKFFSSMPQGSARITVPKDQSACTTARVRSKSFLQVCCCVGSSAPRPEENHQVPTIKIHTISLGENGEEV

LNCaP [9] = assay: Cytotoxicity against human LNCAP cells after 72 hrs by CellTitter-Glo luminescent cell viability assay; assay type: functional, cell-based
DU-145 [10] = assay: Cytotoxicity against human DU145 cells after 72 hrs by CellTitter-Glo luminescent cell viability assay; assay type: functional, cell-based; settings: DU-145, 72 h
NHDF [11] = assay: Cytotoxicity against human NHDF cells after 72 hrs by CellTitter-Glo luminescent cell viability assay; assay type: functional, cell-based
LNCaP [12] = assay: Induction of apoptosis in human LNCAP cells assessed as caspase 3/7 activation after 24 hrs Caspase-Glo 3/7 assay; assay type: functional, cell-based; settings: lncap
[13] = target: T6, Alpha-1D adrenergic receptor (Rattus norvegicus) (UniProt P23944); assay: (§3) Antagonist activity at rat Alpha-1D adrenoceptor assessed as inhibition if norepenephrine-induced contraction of thoracic aorta; assay type: functional, tissue-based; how it was run: as §1
T6 sequence (whole entry): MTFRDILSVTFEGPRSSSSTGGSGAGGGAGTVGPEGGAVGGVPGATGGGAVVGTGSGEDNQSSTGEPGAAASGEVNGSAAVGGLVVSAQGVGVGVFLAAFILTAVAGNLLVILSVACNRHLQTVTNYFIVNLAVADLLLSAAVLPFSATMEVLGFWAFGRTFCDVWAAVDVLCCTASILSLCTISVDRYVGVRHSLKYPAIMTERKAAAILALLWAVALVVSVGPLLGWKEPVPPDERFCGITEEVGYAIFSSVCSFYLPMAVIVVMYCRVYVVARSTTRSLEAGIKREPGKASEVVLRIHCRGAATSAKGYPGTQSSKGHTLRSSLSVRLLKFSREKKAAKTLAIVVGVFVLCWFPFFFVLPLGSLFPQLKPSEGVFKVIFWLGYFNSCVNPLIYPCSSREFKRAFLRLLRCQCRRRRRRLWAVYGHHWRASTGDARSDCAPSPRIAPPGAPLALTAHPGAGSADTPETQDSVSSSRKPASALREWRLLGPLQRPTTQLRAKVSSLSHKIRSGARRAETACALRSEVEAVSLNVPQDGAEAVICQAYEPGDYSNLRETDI

NHDF [14] = assay: Induction of apoptosis in human NHDF cells assessed as caspase 3/7 activation after 24 hrs Caspase-Glo 3/7 assay; assay type: functional, cell-based
PC-3 [15] = assay: Antiangiogenic activity in human PC3 cells xenografted in NU/NU mouse assessed as reduction vascularization at 1 mg/kg by immunohistochemistry; assay type: functional, organism-based; set-up: dose 1 mg/kg
How it was run: (§4)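 Vascularization of PC-3 flank tumors from nude mice dosed orally was assessed by immunohistochemistry with rat anti-mouse CD31 monoclonal antibody as endothelial marker. Doses were 0.3, 1 and 3 mg/kg.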

PC-3 [16] = assay: Induction of apoptosis in human PC3 cells xenografted in NU/NU mouse assessed as DNA fragmentation at 0.3 to 3 mg/kg by agarose gel electrophoresis; assay type: functional, organism-based
How it was run: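 DNA from PC-3 subcutaneous tumors of orally treated nude mice was run on an electrophoretic gel. Apoptosis was scored as a DNA ladder pattern.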

PC-3 [17] = assay: Antiangiogenic activity in human PC3 cells xenografted in NU/NU mouse assessed as reduction vascularization at 0.3 mg/kg by immunohistochemistry; assay type: functional, organism-based; set-up: dose 0.3 mg/kg; how it was run: as §4
PC-3 [18] = assay: Antitumor activity against human PC3 cells xenografted in NU/NU mouse at 0.3 mg/kg, po after 21 days relative to control; assay type: functional
How it was run: (§5)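 Male nude mice carried subcutaneous left-flank tumors from injected PC-3 cells. Drug was given orally once daily for 21 consecutive days. There were five groups of six mice, treated and control. Tumor growth is reported as mean ± SEM, analysed by ANOVA and Student t-test against control.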

PC-3 [19] = assay: Antitumor activity against human PC3 cells xenografted in NU/NU mouse after 21 days; assay type: functional; how it was run: as §5
[20] = target: T7, Alpha-1D adrenergic receptor (Rattus norvegicus, UniProt P23944); assay: as §3; assay type: functional, tissue-based; settings: read-out: pA2 (converted); how it was run: as §1
T7 sequence (P23944 whole entry): T6 sequence (whole entry)

PC-3 [21] = assay: Antiangiogenic activity in human PC3 cells xenografted in NU/NU mouse assessed as reduction vascularization at 3 mg/kg by immunohistochemistry; assay type: functional, organism-based; set-up: dose 3 mg/kg; how it was run: as §4

EC50 (PC-3 [2]) [nM] | pKb [3] | EC50 (DU-145 [4]) [nM] | Ki [5] [nM] | Ki [6] [nM] | Ki [7] [nM] | pKb [8] | EC50 (LNCaP [12]) [nM] | pKb [13] | EC50 (NHDF [14]) [nM] | SMILES | IC50 (PC-3 [1]) [nM] | IC50 (LNCaP [9]) [nM] | IC50 (DU-145 [10]) [nM] | IC50 (NHDF [11]) [nM] | also measured
10000 | 8.35 | 10000 | 1.58 | 0.933 | 1.86 | 8.51 | 10000 | 8.64 | 10000 | COc1cc2nc(N(C)CCCCCCN(C)C(=O)C3COc4ccccc4O3)nc(N)c2cc1OC (stereo not given) | 8400 | 4610 | 9250 | 9800 | –
10000 | 7.14 | 10000 | 26.3 | 22.4 | 81.3 | 5.88 | 10000 | 6.88 | 10000 | COc1cc2nc(N3CCN(C(=O)C4COc5ccccc5O4)[C@H]4CCCC[C@@H]43)nc(N)c2cc1OC (relative stereo) | > 10000 | 9750 | > 10000 | > 10000 | –
1860 | 8.3 | – | 0.17 | 0.417 | 2.82 | 7.21 | – | – | > 10000 | COc1cc2nc(N3CCN(C(=O)C4COc5ccccc5O4)[C@H]4CCCC[C@H]43)nc(N)c2cc1OC (relative stereo) [CYCLODOXAZOSIN] | 850 | 570 | 960 | 1460 | Activity (PC-3 [15]): Active; EC50 (PC-3 [1]): 1860 nM; Activity (PC-3 [16]): Active; Activity (PC-3 [17]): Active; EC50 (LNCaP [9]): 1420 nM; EC50 (DU-145 [10]): 2600 nM; Activity (PC-3 [18]): 21%; EC50 (NHDF [11]): > 10000 nM; Activity (PC-3 [19]): Dose-dependent effect; Kb [20]: 40.7 nM; Activity (PC-3 [21]): Active
